# HIF activator: HIF pathway transcriptional activation; U2OS HRE-luciferase reporter, luminescence; normalized: DMSO 0%, desferrioxamine 100%; activation, % at 7.5 µM (by protocol); AID 1910; 0.32% of 300,000 active;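 active = mean activation of at least 10% of the iron chelator positive control signal, with at least half of replicates also reaching 10%; inconclusive = mean and replicate majority disagree about reaching 10%; inactive = mean and most replicates under 10%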
# A1 inh: inhibitors of the anti-apoptotic protein A1, read as caspase activation. MEF A1-2A-BIM cells, Caspase-Glo 3/7 luminescence, 3 h; percent of clofoctol response, vehicle zero. caspase activation, % (test concentration not listed). 0.066% of 330,000 active. AID 2462;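 active = over half of replicate activation scores above 10%, or exactly half above 10 with the replicate mean above 10; inconclusive = replicate mean below 10 yet half the replicates above 10; inactive = over half of replicates below 10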
# KLF5 inhibitor: suppresses KLF5 promoter-driven expression | DLD-1 KLF5 promoter-luciferase reporter, luminescence | inhibition, % at 5 µM | 0.23% of 290,000 active;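 active = inhibition above a per-plate limit of that plate's mean compound inhibition plus 3 SD, cut at about 60% in these data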;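 also: 0% = DMSO wells and 100% = LY294002 at 200 µM; higher means less KLF5 promoter-driven luciferase light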
# Beta apoptosis: blocks beta cell apoptosis | INS-1E cytokine-induced death, ATP luminescence, 48 h; percent of positive-control rescue, neutral wells zero | protection from apoptosis, % (concentration not given with the values) | 0.8% of 300,000 active | AID 435005;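 active = Every replicate reaches about 75%, or at least half do and their mean reaches it too, limit read from the data; inconclusive = At least half of replicates reach the limit but their mean does not; inactive = Under half of replicates reach the limit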;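 also: 0% = cytokine-treated negative control wells and 100% = positive control rescue; higher means more ATP so stronger rescue from cytokine killing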
# T cruzi inh: blocks replication of Trypanosoma cruzi. T. cruzi beta-gal in NIH3T3, luminescence, 90 h. inhibition, % (no concentration beside the values). 1.4% of 300,000 active;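 active = mean inhibition across valid replicates above about 55%, limit read from the data; inconclusive = mean below that limit but half or more replicates reach it; inactive = mean below it, under half of replicates reach it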;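 also: signal also drops with host cell toxicity which is not excluded here; 0% = plate median of DMSO wells and 100% = zero luminescence signal; higher percent means less beta-gal luminescence so fewer parasites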
#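 compound dosing = single 50 nL compound addition per well in DMSO | material = NIH/3T3 host cells with β-galactosidase reporter T. cruzi | input = 5,000 host fibroblasts per well | timing = ≥90 h infection period, 3 h prior cell attachment | read-out basis = percent inhibition of parasite-derived β-gal signal | detection = GalScreen β-gal luminescence, detergent lysis, 60 min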
# * = called active by the depositor; ? = inconclusive; · = not tested or not shown. In the library only some 2.3% were active in any assay of this set; here they are far more common.
SMILES,HIF activator,A1 inh,KLF5 inhibitor,Beta apoptosis,T cruzi inh
CCCNC(=O)c1cc2nc(-c3ccccc3)cc(C(F)(F)F)n2n1,96*,0,-12,-2,17
Cc1nn(Cc2ccccc2)c(C)c1NC(=O)c1ccc([N+](=O)[O-])cc1[N+](=O)[O-],-2,-1,4,19,56*
Cc1cc(C(=O)NCC(C)(C)N2CCOCC2)c(C)o1,1,-1,·,2,6
O=C(NCc1ccc2c(c1)OCO2)C1CCN(c2ncccn2)CC1,-1,5.2*,-38,-3,-8
CCc1cccc2c1Sc1ccccc1CC2N1CCNCC1 (stereo unspecified),-1,2,·,·,64*
O=C(NCCc1nc2ccccc2[nH]1)c1cccc(Br)c1,0,0,9,2,56*
Cc1ccc(/C=N/NC(=O)c2c(C)nc3ccc(Br)cn23)cc1,4,-1,63*,-6,-10
CC(NC(=O)C1CCC1)c1ccccc1 (stereo unspecified),0,1,-11,-6,-5
CCOC(=O)C1CCCN(S(=O)(=O)c2ccc(C)cc2)C1 (stereo unspecified),0,2,-12,0,1
O=C(CN(Cc1cccs1)S(=O)(=O)c1ccc(S(=O)(=O)NC2CCCCC2)cc1)Nc1ccccc1,·,0,15,38,57*
O=C(NCCc1cnc[nH]1)c1ccc(-c2ccccc2)cc1,1,-2,-41,-8,60*
Cn1nnnc1Sc1ncnc2scc(-c3ccsc3)c12,·,-1,·,-4,·
C=CCOc1ccc(C2/C(=C(\O)c3ccc4c(c3)CC(C)O4)C(=O)C(=O)N2CCN2CCOCC2)cc1OCC (stereo unspecified),0,0,7,-11,-8
CCCCCCCCCCOC(=O)Cn1c(COc2ccc(OC)cc2)[n+](C)c2ccccc21,1,0,-39,114*,29
O=C(Cc1ccccc1)Nc1ncccc1Cl,0,0,·,-1,-4
CCOc1ccc(CN(C)CCc2ccccn2)cc1,-1,0,-24,-8,50
C=CCNC(=O)C(=O)Nc1ccc2c(c1)N(S(=O)(=O)c1cccs1)CCC2,2,0,·,2,0
Cc1ccc(S(=O)(=O)Nc2nc(-c3ccccc3)cs2)cc1,-1,0,-18,0,9
N#C/C(=C/c1ccc(N2CCCCCC2)o1)c1ccc(Cl)cc1,-1,2,7,81*,65*
c1cnc2ccc3ncccc3c2c1,-4,-1,-23,6,8
CN(Cc1ccccc1)C(=O)c1ccc(NC(=O)Cc2cccc(NC(=O)C3CCCN(C(=O)C4CCC4)C3)c2)cc1 (stereo unspecified),·,0,·,-6,·
CSc1ccc(NS(=O)(=O)c2ccc(-n3cnnn3)cc2)cc1,-1,0,-8,1,3
Clc1ccc(OCCN2CCN(c3ncnc4sccc34)CC2)cc1,0,-1,6,106*,-19
O=C(Nc1ccc(N2CCCCC2)c(Cl)c1)c1ccc(N2CCOCC2)c([N+](=O)[O-])c1,0,0,-6,31,62*
O=C(CCN=C1NS(=O)(=O)c2ccccc21)OCc1nnc(-c2ccc([N+](=O)[O-])cc2)o1,·,0,·,-4,·
SMILES,HIF activator,A1 inh,KLF5 inhibitor,Beta apoptosis,T cruzi inh
CCc1cc[n+](C2=C([O-])c3ccccc3C(=O)/C2=N\S(=O)(=O)c2cccs2)cc1,0,0,48,106*,0
CC1CC(=O)Nc2ccccc2N1C(=O)CSc1ncnc2sccc12 (stereo unspecified),·,1,·,0,·
CCCCn1c(-c2cccc3ccccc23)nc2cc3[nH]c(=O)c(C(C)C)nc3cc21,0,1,-4,12,63*
CN1CCN(Cc2c(O)ccc3occ(C(=O)c4ccccc4)c23)CC1,0,0,-16,-6,-15
CCN1CCN(CCOc2ccc(Cl)cc2)CC1,0,0,1,-1,67*
Cn1c(CC(=O)Nc2ccccc2F)nnc1SCC(=O)Nc1ccccc1Br,1,0,-13,-3,5
